Reference: ChEMBL document CHEMBL1136960, “Oxidation of carbidopa by tyrosinase and its effect on murine melanoma” (Bioorg Med Chem Lett, 2009)
Calls of active or inactive are those of the source. The calls are words filed in the database; no cut-off is given here.

Assays:
[1] = Cytotoxicity against mouse HECa10 cells by MTT assay; type: cell-based
Method in brief: (§1)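 Control lines used: NIH3T3 (ATCC) and HECa10 (lymph node-derived). Cells seeded at 2 × 10³ per well in RPMI 1640 with 10% FBS, 37 °C, 5% CO₂. Compounds added after 24 h in quadruplicate (10–2000 µM, eleven concentrations), then 24 or 48 h exposure. MTT for 3 h, formazan dissolved in acid–isopropanol, A570. Survival is percent of initial absorbance.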

[2] = Cytotoxicity against mouse NIH/3T3 cells by MTT assay; type: cell-based; conditions: nih3t3; method in brief: as §1
[3] = test system: B16-F10; assay: Cytotoxicity against mouse B16F10 cells at 250 uM after 48 hrs by MTT assay; type: functional, cell-based
Method in brief: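 B16(F10) cells at 2 × 10³ per well in RPMI 1640 with 10% FBS, 37 °C, 5% CO₂. Compound added after 24 h in quadruplicate, with 250 µM among the tested concentrations, then incubated 48 h. MTT 0.5 mg/mL for 3 h, formazan dissolved in acid–isopropanol, read at 570 nm. Survival expressed as percent of initial absorbance.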

[4] = test system: B16-F10; assay: Cytotoxicity against mouse B16F10 cells after 48 hrs by MTT assay; type: functional, cell-based
Method in brief: (§2)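 B16(F10) murine melanoma cells seeded at 2 × 10³ per well in RPMI 1640 with 10% FBS, 37 °C, 5% CO₂. After 24 h, compounds added in quadruplicate at eleven concentrations (10–2000 µM), then incubated a further 24 or 48 h. MTT (0.5 mg/mL in PBS) for 3 h at 37 °C, formazan dissolved in acid–isopropanol, A570. Survival = absorbance at time t / initial absorbance × 100%.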

[5] = test system: B16-F10; assay: Cytotoxicity against mouse B16F10 cells after 24 hrs by MTT assay; type: functional, cell-based; method in brief: as §2

Structure (SMILES)	Activity [1]	Activity [2]	Activity [3]	Activity [4]	Activity [5]
C[C@@](Cc1ccc(O)c(O)c1)(NN)C(=O)O.O [CARBIDOPA]	Toxic	Toxic	Active	–	–
Cc1cc2cc(O)c(O)cc2nn1	Toxic	Toxic	–	Active	inactive
CC(Cc1ccc(O)c(O)c1)C(=O)O (stereo unspecified)	Toxic	Toxic	–	Dose-dependent effect	Dose-dependent effect
